Holding throughout (assay type): functional
In assay [1] the test system is Mycoplasmoides gallisepticum. The assay is described as follows: The anti-mycoplasmal activity was determined against Mycoplasma gallisepticum K514 without the addition of copper. The essentials: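 No copper was added; the medium's copper was below 3 μM. The medium was modified Adler at pH 8.0, with horse serum, benzylpenicillin and phenol red. Compounds were in DMSO (final 1.25%) and tested in serial 2-fold duplicate dilutions up to 100 μM. Each tube held 3 mL of medium plus 1 mL of fresh culture (A660 0.22) and was incubated at 37 °C for 24 h. MIC was the lowest concentration preventing phenol red color change.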

The subject of assay [2] is Mycoplasmoides gallisepticum. The assay is described as follows: The anti-mycoplasmal activity was determined against Mycoplasma gallisepticum K514 with the addition of copper (40 uM CuSO4). The method, boiled down: (§1)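 Broth-dilution MIC in modified Adler medium at pH 8.0, with heat-inactivated horse serum, benzylpenicillin and phenol red. CuSO4 was added to a final 40 μM. Compounds were in DMSO (final 1.25%) and tested in serial 2-fold dilutions, in duplicate, up to 100 μM. Each tube (3 mL) received 1 mL of fresh culture (A660 0.22, pH 6.8) and was incubated at 37 °C for 24 h. MIC was the lowest concentration without indicator color change.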

The subject of assay [3] is Mycoplasmoides gallisepticum. The assay is described as follows: The anti-mycoplasmal activity against Mycoplasma gallisepticum K514 with the addition of copper at 40 uM CuSO4. The essentials: as §1

Values after ≈ are worked out from the molar mass of the structure shown. Where only a bound is given, the exact number is not on record here.

Drawing on ChEMBL document CHEMBL1124405, “Synthesis and copper-dependent antimycoplasmal activity of 1-amino-3-(2-pyridyl)isoquinoline derivatives. 2. Amidines” (1989), this text covers MIC for 20 molecules.

By MIC is commonly meant the lowest concentration that inhibits growth of the organism. Lower therefore signals a more susceptible organism.

`Cc1cccc2c(NC(=N)c3ccccn3)nc(-c3ccccc3)cc12`: the MIC in assay [1] and in assay [2] was more than 100 µM in each case.

In the case of `Cc1ccc(C(=N)Nc2nc(-c3ccccn3)cc3ccccc23)cc1`, the minimal inhibitory concentration (MIC) in assay [1] stood at 0.78 µM (≈ 0.264 µg/mL); in assay [2], 0.0683 µM (≈ 0.0231 µg/mL).

As to `N=C(Nc1nc(-c2ccccn2)cc2ccccc12)c1ccccc1`, the MIC worked out at 0.195 µM (≈ 0.0633 µg/mL) in assay [1] and 0.0634 µM (≈ 0.0206 µg/mL) in assay [2].

For `N=C(Nc1nc(-c2ccccn2)cc2ccccc12)c1ccncc1`, the minimal inhibitory concentration (MIC) in assay [1] is 0.39 µM (≈ 0.127 µg/mL); in assay [2] it was 0.039 µM (≈ 0.0127 µg/mL).

For `Cc1cccc(C(=N)Nc2nc(-c3ccccn3)cc3ccccc23)c1`, the MIC in assay [1] was found to be 0.78 µM (≈ 0.264 µg/mL); in assay [2] it was 0.0488 µM (≈ 0.0165 µg/mL).

Consider `Nc1nc(-c2ccccn2)cc2ccccc12`, for which the values for the MIC in assay [1] and in assay [3] were 452 µM (≈ 100 µg/mL) and 0.45 µM (≈ 0.0996 µg/mL), respectively.

Turning to `N=C(Nc1nc(-c2ccccn2)cc2ccccc12)c1ccc(Cl)c(Cl)c1`, the values for the minimal inhibitory concentration (MIC) in assay [1] and in assay [2] were more than 10 µM and 0.78 µM (≈ 0.307 µg/mL), respectively.

Regarding `N=C(Nc1nc(-c2ccccn2)cc2ccccc12)c1ccccn1`, the values for the MIC in assay [1] and in assay [2] were 0.39 µM (≈ 0.127 µg/mL) and 0.0325 µM (≈ 0.0106 µg/mL), respectively.

Regarding `CC[C@H]1OC(=O)C[C@@H](O)[C@H](C)[C@@H](O[C@@H]2O[C@H](C)[C@@H](O[C@H]3C[C@@](C)(O)[C@@H](O)[C@H](C)O3)[C@H](N(C)C)[C@H]2O)[C@@H](CC=O)C[C@@H](C)C(=O)/C=C/C(C)=C/[C@@H]1CO[C@@H]1O[C@H](C)[C@@H](O)[C@@H](OC)[C@H]1OC` [TYLOSIN], the minimum inhibitory concentration (MIC) in assay [1] and in assay [2] was 0.1 µM (≈ 0.0916 µg/mL) each time.

On to CUPRIC SULFATE, for which the lowest concentration to inhibit growth in assay [1] (MIC) was 700 µM.

For the molecule `N=C(Nc1ccccn1)c1ccccn1`, the MIC in assay [1] was more than 500 µM; in assay [3], 250 µM (≈ 49.6 µg/mL).

On to `COc1cccc(C(=N)Nc2nc(-c3ccccn3)cc3ccccc23)c1`, for which the figures for the MIC in assay [1] and in assay [2] were 1.56 µM (≈ 0.553 µg/mL) and 0.078 µM (≈ 0.0276 µg/mL), respectively.

Turning to `Cc1cc(C(=N)Nc2nc(-c3ccccn3)cc3ccccc23)ccn1`, the MIC in assay [1] stood at 0.39 µM (≈ 0.132 µg/mL); in assay [2], 0.065 µM (≈ 0.0221 µg/mL).

With `Cc1cccc(C(=N)Nc2nc(-c3ccccn3)cc3ccccc23)n1`, the MIC was found to be 0.39 µM (≈ 0.132 µg/mL) in assay [1] and 0.065 µM (≈ 0.0221 µg/mL) in assay [2].

Take `N=C(Nc1nc(-c2ccccn2)cc2ccccc12)c1ncccn1`: the minimal inhibitory concentration (MIC) in assay [1] was found to be 0.195 µM (≈ 0.0636 µg/mL); in assay [2], 0.0325 µM (≈ 0.0106 µg/mL).

On to `Cc1cc(C)nc(C(=N)Nc2nc(-c3ccccn3)cc3ccccc23)n1`, for which the MIC in assay [1] came out at 0.195 µM (≈ 0.0691 µg/mL); in assay [3] it was 0.0455 µM (≈ 0.0161 µg/mL).

With `N=C(Nc1nc(-c2ccccn2)cc2ccccc12)c1ccc(Cl)cc1`, the MIC came out at 6.25 µM (≈ 2.24 µg/mL) in assay [1] and 0.195 µM (≈ 0.07 µg/mL) in assay [2].

On to `N=C(Nc1nc(-c2ccccn2)cc2ccccc12)c1cccc(Cl)c1`, for which the MIC in assay [1] turned out to be 6.25 µM (≈ 2.24 µg/mL); in assay [2], 0.195 µM (≈ 0.07 µg/mL).

`COc1ccc(C(=N)Nc2nc(-c3ccccn3)cc3ccccc23)cc1`: the minimum inhibitory concentration (MIC) in assay [1] amounted to 0.78 µM (≈ 0.276 µg/mL); in assay [2] it was 0.104 µM (≈ 0.0369 µg/mL).

Take `N=C(Nc1nc(-c2ccccn2)cc2ccccc12)c1cnccn1`: the MIC stood at 0.195 µM (≈ 0.0636 µg/mL) in assay [1] and 0.039 µM (≈ 0.0127 µg/mL) in assay [2].
